What was measured:
Candida albicans [1] = assay: Antifungal activity against Candida albicans 501670 assessed as reduction in microbial growth preincubated for 60 mins under dark condition and measured after 20 to 24 hrs at room temperature by RPMI-1640 based dilution assay
Escherichia coli [2] = assay: Antibacterial activity against Escherichia coli DSM1103 assessed as reduction in microbial growth preincubated for 60 mins under dark condition and measured after 20 to 24 hrs at room temperature by muller hinton broth based dilution assay; type: functional; conditions: time 20-24 hrs
In short: (§1)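 Bacteria grown overnight at 37 °C for 15−18 h in the dark, then set to 0.5 McFarland (read at 600 nm) and diluted 1:50 in Müller-Hinton broth to (2–8) × 10⁵ CFU/mL. Dark plate held at room temperature, then incubated at 37 °C. After 20−24 h, turbidity was read against the untreated growth control, with blanks subtracted. Compounds tested at ≥10 concentrations in biological triplicate.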

A549 [3] = assay: Phototoxicity against human A549 cells assessed as reduction in cell growth preincubated with compound for 24 hrs followed by blue light irradiation at 468 nm for 7 mins 30 sec and measured after 48 hrs by SRB assay; type: functional, cell-based; conditions: A549, light or radiation study
In short: (§2)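 Cells (A549 2000, AGS 2500, T24 1500 per well) seeded in Opti-MEM with 2.4% FCS. After 24 h, treated with 25.0−0.3 μM (six levels). After another 24 h, medium was replaced and cells got blue light (468±27 nm, 9.3 J/cm²). Held 48 h at 37 °C, 5% CO2, then TCA-fixed and SRB-stained, read at 540 nm. EC50 from variable-slope fit with 95% CI.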

A549 [4] = assay: Phototoxicity against human A549 cells assessed as reduction in cell growth preincubated with compound for 24 hrs under dark condition and measured after 48 hrs by SRB assay; type: functional, cell-based; conditions: A549, light or radiation study
In short: (§3)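 Dark control plate processed the same way: cells (A549 2000, AGS 2500, T24 1500 per well) in Opti-MEM with 2.4% FCS, dosed at 25.0−0.3 μM 24 h after seeding. Medium renewed after 24 h, then 48 h further at 37 °C, 5% CO2 without light. SRB read-out at 540 nm after TCA fixation. EC50 with 95% CI from variable-slope fit.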

A549 [5] = assay: Photo index, ratio of EC50 for human A549 cells killed in the absence of light to EC50 for human A549 cells killed after irradiation; type: functional
In short: (§4)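 SRB assay: cells seeded in Opti-MEM with 2.4% FCS, treated 24 h later with 0.3–25.0 μM, medium replaced after 24 h. Duplicate plates were irradiated with blue light (468 nm, 9.3 J/cm²) or green light (519 nm, 30.0 J/cm²), or kept dark, then held 48 h at 37 °C, 5% CO₂. EC50 from Hill fit; photoindex = EC50 dark / EC50 irradiated.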

AGS [6] = assay: Phototoxicity against human AGS cells assessed as reduction in cell growth preincubated with compound for 24 hrs followed by blue light irradiation at 468 nm for 7 mins 30 sec and measured after 48 hrs by SRB assay; type: functional, cell-based; conditions: light or radiation study
In short: as §2

AGS [7] = assay: Phototoxicity against human AGS cells assessed as reduction in cell growth preincubated with compound for 24 hrs under dark condition and measured after 48 hrs by SRB assay; type: functional, cell-based; conditions: light or radiation study
In short: as §3

AGS [8] = assay: Photo index, ratio of EC50 for human AGS cells killed in the absence of light to EC50 for human AGS cells killed after irradiation; type: functional
In short: as §4

T-24 [9] = assay: Phototoxicity against human T24 cells assessed as reduction in cell growth preincubated with compound for 24 hrs followed by blue light irradiation at 468 nm for 7 mins 30 sec and measured after 48 hrs by SRB assay; type: functional, cell-based; conditions: T-24, light or radiation study
In short: as §2

T-24 [10] = assay: Phototoxicity against human T24 cells assessed as reduction in cell growth preincubated with compound for 24 hrs under dark condition and measured after 48 hrs by SRB assay; type: functional, cell-based; conditions: T-24, light or radiation study
In short: as §3

T-24 [11] = assay: Photo index, ratio of EC50 for human T24 cells killed in the absence of light to EC50 for human T24 cells killed after irradiation; type: functional
In short: as §4

Staphylococcus aureus [12] = assay: Antibacterial activity against Staphylococcus aureus DSM1104 assessed as reduction in microbial growth preincubated for 60 mins under dark condition and measured after 20 to 24 hrs at room temperature by muller hinton broth based dilution assay; type: functional; conditions: time 20-24 hrs
In short: as §1

Escherichia coli [13] = assay: Antibacterial activity against Escherichia coli DSM1103 assessed as reduction in microbial growth preincubated for 60 mins under dark condition followed by 428 nm light irradiation and measured after 20 to 24 hrs by muller hinton broth based dilution assay; type: functional; conditions: DSM1103, light or radiation study, time 21-25 hrs
In short: (§5)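 PhotoMIC (modified EUCAST broth microdilution): 0.5 McFarland suspensions diluted 1:50 in Mueller-Hinton broth (bacteria, 2–8 × 10⁵ CFU/mL) or 1:10 in double-strength RPMI-1640 (yeast, 0.5–2.5 × 10⁵ CFU/mL); ≥10 concentrations, biological triplicates; 60 min dark preincubation, then 30 J/cm² irradiation or dark duplicate plate; 37 °C, 20–24 h; turbidity versus growth control, blanks subtracted.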

Escherichia coli [14] = assay: Antibacterial activity against Escherichia coli DSM1103 assessed as reduction in microbial growth preincubated for 60 mins under dark condition followed by 478 nm light irradiation and measured after 20 to 24 hrs by muller hinton broth based dilution assay; type: functional; conditions: DSM1103, light or radiation study, time 21-25 hrs
In short: as §5

Escherichia coli [15] = assay: Antibacterial activity against Escherichia coli DSM1103 assessed as reduction in microbial growth preincubated for 60 mins under dark condition followed by 530 nm light irradiation and measured after 20 to 24 hrs by muller hinton broth based dilution assay; type: functional; conditions: DSM1103, light or radiation study, time 21-25 hrs
In short: as §5

Staphylococcus aureus [16] = assay: Antibacterial activity against Staphylococcus aureus DSM1104 assessed as reduction in microbial growth preincubated for 60 mins under dark condition followed by 428 nm light irradiation and measured after 20 to 24 hrs by muller hinton broth based dilution assay; type: functional; conditions: DSM1104, light or radiation study, time 21-25 hrs
In short: as §5

Staphylococcus aureus [17] = assay: Antibacterial activity against Staphylococcus aureus DSM1104 assessed as reduction in microbial growth preincubated for 60 mins under dark condition followed by 478 nm light irradiation and measured after 20 to 24 hrs by muller hinton broth based dilution assay; type: functional; conditions: DSM1104, light or radiation study, time 21-25 hrs
In short: as §5

Staphylococcus aureus [18] = assay: Antibacterial activity against Staphylococcus aureus DSM1104 assessed as reduction in microbial growth preincubated for 60 mins under dark condition followed by 530 nm light irradiation and measured after 20 to 24 hrs by muller hinton broth based dilution assay; type: functional; conditions: DSM1104, light or radiation study, time 21-25 hrs
In short: as §5

Candida albicans [19] = assay: Antifungal activity against Candida albicans 501670 assessed as reduction in microbial growth preincubated for 60 mins under dark condition followed by 428 nm light irradiation and measured after 20 to 24 hrs by RPMI-1640 based dilution assay; conditions: Candida albicans, 501670, light or radiation study
Candida albicans [20] = assay: Antifungal activity against Candida albicans 501670 assessed as reduction in microbial growth preincubated for 60 mins under dark condition followed by 478 nm light irradiation and measured after 20 to 24 hrs by RPMI-1640 based dilution assay; conditions: Candida albicans, 501670, light or radiation study
Candida albicans [21] = assay: Antifungal activity against Candida albicans 501670 assessed as reduction in microbial growth preincubated for 60 mins under dark condition followed by 530 nm light irradiation and measured after 20 to 24 hrs by RPMI-1640 based dilution assay; conditions: Candida albicans, 501670, light or radiation study

**Q.** `C[C@@H]1[C@H](O)[C@@H](C)/C=C/C=C/C=C/C=C/C=C/C=C/C=C/[C@H](O[C@@H]2O[C@H](C)[C@@H](O)[C@H](N)[C@@H]2O)C[C@@H]2O[C@](O)(C[C@@H](O)C[C@@H](O)[C@H](O)CC[C@@H](O)C[C@@H](O)CC(=O)O[C@H]1C)C[C@H](O)[C@H]2C(=O)O` [AMPHOTERICIN B] was tested. Which MIC (Candida albicans [1]) did it give?
**A.** Its MIC is 0.22 µM.

**Q.** `O=C(N[C@H](CO)[C@H](O)c1ccc([N+](=O)[O-])cc1)C(Cl)Cl` [CHLORAMPHENICOL] was tested. Which MIC (Escherichia coli [2]) did it give?
**A.** Its MIC is 6.1 µM.

**Q.** How did the MIC (Escherichia coli [2]) turn out when `Cc1cc(O)c2c(c1)C(=O)c1cc(O)cc(O)c1C2=O` [EMODIN] was run?
**A.** Its MIC is greater than 92 µM.

**Q.** And the EC50 (A549 [3])?
**A.** The EC50 was 2900 nM.

**Q.** And the EC50 (A549 [4])?
**A.** The EC50 was 19000 nM.

**Q.** And the “Ratio EC50” value (A549 [5])?
**A.** The value was 7.

**Q.** And the EC50 (AGS [6])?
**A.** The EC50 was 1500 nM.

**Q.** What about the EC50 (AGS [7]) of the same molecule?
**A.** Its EC50 is greater than 25000 nM.

**Q.** And the “Ratio EC50” value (AGS [8])?
**A.** Its value is greater than 16.

**Q.** What about the EC50 (T-24 [9]) of the same molecule?
**A.** Its EC50 is 1700 nM.

**Q.** And the EC50 (T-24 [10])?
**A.** Its EC50 is greater than 25000 nM.

**Q.** What about the “Ratio EC50” value (T-24 [11]) of the same molecule?
**A.** Its value is greater than 15.

**Q.** And the MIC (Staphylococcus aureus [12])?
**A.** The MIC was greater than 92 µM.

**Q.** And the MIC (Escherichia coli [13])?
**A.** The MIC was 11.1 µM.

**Q.** And the MIC (Escherichia coli [14])?
**A.** The MIC was greater than 92 µM.

**Q.** And the MIC (Escherichia coli [15])?
**A.** Its MIC is greater than 92 µM.

**Q.** What about the MIC (Staphylococcus aureus [16]) of the same molecule?
**A.** Its MIC is 1.85 µM.

**Q.** What about the MIC (Staphylococcus aureus [17]) of the same molecule?
**A.** The MIC was 1.85 µM.

**Q.** And the MIC (Staphylococcus aureus [18])?
**A.** Its MIC is 11.1 µM.

**Q.** And the MIC (Candida albicans [1])?
**A.** The MIC was greater than 92 µM.

**Q.** What about the MIC (Candida albicans [19]) of the same molecule?
**A.** Its MIC is 0.37 µM.

**Q.** And the MIC (Candida albicans [20])?
**A.** Its MIC is 2.78 µM.

**Q.** And the MIC (Candida albicans [21])?
**A.** Its MIC is 46 µM.

**Q.** How did the MIC (Staphylococcus aureus [12]) turn out when `CC[C@H]1OC(=O)[C@H](C)[C@@H](O[C@H]2C[C@@](C)(OC)[C@@H](O)[C@H](C)O2)[C@H](C)[C@@H](O[C@@H]2O[C@H](C)C[C@H](N(C)C)[C@H]2O)[C@](C)(O)C[C@@H](C)C(=O)[C@H](C)[C@@H](O)[C@]1(C)O` [ERYTHROMYCIN] was run?
**A.** The MIC was 1.4 µM.

— ChEMBL document CHEMBL5370587, “Fungal Anthraquinone Photoantimicrobials Challenge the Dogma of Cationic Photosensitizers” (J Nat Prod, 2023)
